According to ChEMBL document CHEMBL3259725, “Synthesis of stable aromatic and heteroaromatic sulfonyl-amidoximes and evaluation of their antioxidant and lipid peroxidation activity” (Eur J Med Chem, 2014):
The source made the active and inactive calls. The calls are words filed in the database; no cut-off is given here.

Assays:
Format in all cases: functional
[1] = tested on: Radical scavenging activity; assay: Antioxidant activity assessed as reduction of DPPH free radical formation at 100 uM after 20 mins relative to control; set-up: scale not given: the % may be the effect or the level left
Outline: (§1)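 Compounds at a final 100 concentration were mixed with the stable radical DPPH, using ethanol as the control solution. Absorbance at 517 nm was read after 20 and 60 min at room temperature. Each assay was run at least in triplicate.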

[2] = Antioxidant activity assessed as inhibition of Fe3+/ascorbic acid-induced hydroxyl radical formation by measuring DMSO-induced formaldehyde production at 100 uM after 30 mins relative to control
Outline: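 Hydroxyl radicals were generated by Fe3+/ascorbic acid in 50 mM phosphate buffer, pH 7.4, containing 0.1 mM EDTA and 33 mM DMSO, with compounds at 0.1 mM. Radical yield was measured as formaldehyde formed from DMSO oxidation, determined by the Nash method.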

[3] = tested on: Radical scavenging activity; assay: Antioxidant activity assessed as reduction of DPPH free radical formation at 100 uM after 60 mins relative to control; set-up: scale not given: the % may be the effect or the level left; outline: as §1
[4] = Antioxidant activity assessed as inhibition of AAPH-induced linoleic acid peroxidation at 100 uM by UV spectrophotometric analysis relative to control
Outline: (§2)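 Linoleic acid dispersion (16 mM stock) in 0.05 M phosphate buffer, pH 7.4, pre-equilibrated at 37 °C. Oxidation was started with AAPH (40 mM stock solution) as radical initiator, with test compound added in DMSO. Conjugated diene hydroperoxide formation was followed as the rise in absorbance at 234 nm at 37 °C. The control contained the same level of DMSO without antioxidant.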

[5] = Antioxidant activity assessed as inhibition of AAPH-induced linoleic acid peroxidation by UV spectrophotometric analysis; outline: as §2

With N=C(NOS(=O)(=O)c1ccccc1)c1ccncc1 the Activity [1] was 2%, the inhibition [2] was 44% and the Activity [3] was 11%. For the same molecule, the inhibition [4] was 22%.

With Cc1c(C)c2c(c(C)c1O)CCC(C)(C(=O)O)O2 (stereo unspecified) [TROLOX] the IC50 [5] was 55 µM and the inhibition [2] was 88%.

In the case of Cc1ccc(S(=O)(=O)O/N=C(\N)c2ccncc2)cc1, the Activity [1] is reported as “inactive”, the inhibition [2] is reported as 32% and the Activity [3] is reported as “inactive”. The inhibition [4] was “inactive”.

CCCCCCCCCCCCCCCCS(=O)(=O)O/N=C(\N)c1ccc([N+](=O)[O-])cc1 showed an Activity [1] of 21%, an inhibition [2] of 100% and an Activity [3] of 24%. For the same molecule, the inhibition [4] was 3%.

N/C(=N\OS(=O)(=O)c1ccc([N+](=O)[O-])cc1)c1cccnc1 showed an Activity [1] of 8%, an IC50 [5] of 85 µM and an inhibition [2] of 18%. For the same molecule, the Activity [3] was 11%.

In the case of N/C(=N\OS(=O)(=O)c1ccc([N+](=O)[O-])cc1)c1ccc([N+](=O)[O-])cc1, the Activity [1] is reported as 34%, the IC50 [5] is reported as 66.5 µM and the inhibition [2] is reported as “inactive”. It also gave an Activity [3] of 38%.

Work on NC(=NOS(=O)(=O)c1ccc([N+](=O)[O-])cc1)c1ccncc1 yielded an Activity [1] of 13%, an inhibition [2] of 0% and an Activity [3] of 20%. It also gave an inhibition [4] of 49%.

Work on CCCS(=O)(=O)O/N=C(\N)c1ccc([N+](=O)[O-])cc1 yielded an Activity [1] of 10%, an inhibition [2] of 75% and an Activity [3] of 19%. It also gave an inhibition [4] of 22%.

Molecule CCCCCCCCCCS(=O)(=O)O/N=C(\N)c1ccccn1 has an Activity [1] of 11%, an inhibition [2] of 79% and an Activity [3] of 10%. For the same molecule, the inhibition [4] was 46%.

Work on N/C(=N\O)c1ccc([N+](=O)[O-])cc1 yielded an Activity [1] of 3%, an inhibition [2] of 85% and an Activity [3] of 4%. For the same molecule, the inhibition [4] was 41%.

With CCCS(=O)(=O)O/N=C(\N)c1ccncc1 the Activity [1] was “inactive”, the inhibition [2] was 66% and the Activity [3] was 4%. For the same molecule, the inhibition [4] was “inactive”.

CCCCCCCCCCCCCCCCS(=O)(=O)O/N=C(\N)c1cccnc1 showed an Activity [1] of 7%, an IC50 [5] of 70 µM and an inhibition [2] of 69%. It also gave an Activity [3] of 16%.

CCCS(=O)(=O)O/N=C(\N)c1ccccn1 showed an Activity [1] of 6%, an inhibition [2] of 83% and an Activity [3] of 1%. The inhibition [4] was “inactive”.

Work on Cc1ccc(S(=O)(=O)O/N=C(\N)c2ccccn2)cc1 yielded an Activity [1] of 5%, an IC50 [5] of 80 µM and an inhibition [2] of 72%. The Activity [3] was 4%.

CCCCCCCCCCS(=O)(=O)O/N=C(\N)c1cccnc1 gave an Activity [1] of 20%, an inhibition [2] of 72% and an Activity [3] of 24%. For the same molecule, the inhibition [4] was 33%.

In the case of N=C(NOS(=O)(=O)c1ccccc1)c1cccnc1, the Activity [1] is reported as 24%, the inhibition [2] is reported as 28% and the Activity [3] is reported as 25%. For the same molecule, the inhibition [4] was 21%.

For Cc1ccc(S(=O)(=O)O/N=C(\N)c2ccc([N+](=O)[O-])cc2)cc1, the Activity [1] was 10%, the inhibition [2] was 78% and the Activity [3] was 11%. The inhibition [4] was 25%.

With CCCCCCCCCCCCCCCCS(=O)(=O)O/N=C(\N)c1ccccn1 the Activity [1] was 4%, the inhibition [2] was “inactive” and the Activity [3] was 1%. It also gave an inhibition [4] of 21%.

CCCCCCCCCCS(=O)(=O)O/N=C(\N)c1ccc([N+](=O)[O-])cc1 showed an Activity [1] of 3%, an inhibition [2] of 48% and an Activity [3] of 12%. The inhibition [4] was “inactive”.

For CCCCCCCCCCCCCCCCS(=O)(=O)O/N=C(\N)c1ccncc1, the Activity [1] was 14%, the inhibition [2] was “inactive” and the Activity [3] was 21%. For the same molecule, the inhibition [4] was 12%.

CC(Cc1ccc(O)c(O)c1)C(C)Cc1ccc(O)c(O)c1 (stereo unspecified) showed an Activity [1] of 77% and an Activity [3] of 81%.

For CCCS(=O)(=O)O/N=C(\N)c1cccnc1, the Activity [1] was 23%, the inhibition [2] was 63% and the Activity [3] was 27%. It also gave an inhibition [4] of 16%.

N/C(=N\O)c1cccnc1 showed an Activity [1] of 12%, an inhibition [2] of 60% and an Activity [3] of 15%. For the same molecule, the inhibition [4] was “inactive”.

N/C(=N\O)c1ccccn1 showed an Activity [1] of 11%, an inhibition [2] of 81% and an Activity [3] of 14%. For the same molecule, the inhibition [4] was “inactive”.

Molecule CCCCCCCCCCS(=O)(=O)O/N=C(\N)c1ccncc1 has an Activity [1] of 14%, an inhibition [2] of 70% and an Activity [3] of 21%. It also gave an inhibition [4] of 28%.

For Cc1ccc(S(=O)(=O)O/N=C(\N)c2cccnc2)cc1, the Activity [1] was 34%, the inhibition [2] was 95% and the Activity [3] was 41%. It also gave an inhibition [4] of 43%.

With N=C(NOS(=O)(=O)c1ccccc1)c1ccccn1 the Activity [1] was 4%, the inhibition [2] was 32% and the Activity [3] was “inactive”. For the same molecule, the inhibition [4] was 30%.

Work on N/C(=N\OS(=O)(=O)c1ccc([N+](=O)[O-])cc1)c1ccccn1 yielded an Activity [1] of 32%, an IC50 [5] of 72 µM and an inhibition [2] of 98%. The Activity [3] was 32%.

NC(=NO)c1ccncc1 showed an Activity [1] of 3%, an inhibition [2] of 87% and an Activity [3] of 7%. For the same molecule, the inhibition [4] was “inactive”.

N/C(=N\OS(=O)(=O)c1ccccc1)c1ccc([N+](=O)[O-])cc1 showed an Activity [1] of 4%, an inhibition [2] of 34% and an Activity [3] of 8.4%. For the same molecule, the inhibition [4] was 5%.
